# ChEMBL document CHEMBL1122647 (J Med Chem, 1984)
# “And” between values parts separate entries of the source, which are not always exact repeats. Identical values can stand only once.
# What was measured:
# [1] = tested on: Mus musculus; assay: In vivo antitumor activity was evaluated against L1210 leukemia implanted mice by measuring percent increase in life span after intraperitoneal administration of compound at 2 mg/kg; format: functional
# Procedure, shortened: (§1)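 Male B6D2F1J mice, five per group, were implanted ip with 10^5 L1210 cells on day 0. Treatment began on day 1. Drug was given ip in sterile water, twice daily on days 1-4 and 7-10, and as a single double-dose injection on days 5 and 6. Survival was recorded in days (range, and median treated/control), with % ILS derived from it. Body-weight change at 7 days was also recorded.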
# [2] = tested on: Mus musculus; assay: In vivo antitumor activity was evaluated against L1210 leukemia implanted mice by measuring T/C median after intraperitoneal administration of compound at 2 mg/kg; T/C median=19/8; format: functional; procedure, shortened: as §1
# [3] = tested on: Mus musculus; assay: In vivo antitumor activity was evaluated against L1210 leukemia implanted mice by measuring percent increase in life span after intraperitoneal administration of compound at 0.5 mg/kg; format: functional; procedure, shortened: as §1
# [4] = tested on: Mus musculus; assay: In vivo antitumor activity was evaluated against L1210 leukemia implanted mice by measuring 7-day weight change after intraperitoneal administration of compound at 0.5 mg/kg; format: functional
# Procedure, shortened: (§2)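 Groups of five male B6D2F1J mice were inoculated ip with 10^5 L1210 cells on day 0. Starting day 1, drug in sterile water was given ip bid on days 1-4 and 7-10, with a single double-dose injection on days 5 and 6. Percent body-weight change was recorded at day 7, along with survival range, median T/C and ILS.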
# [5] = tested on: Mus musculus; assay: In vivo antitumor activity was evaluated against L1210 leukemia implanted mice by measuring number of survival days after intraperitoneal administration of compound at 0.5 mg/kg; at a range of 13-16; format: functional; procedure, shortened: as §1
# [6] = tested on: Mus musculus; assay: In vivo antitumor activity was evaluated against L1210 leukemia implanted mice by measuring number of survival days after intraperitoneal administration of compound at 2 mg/kg; at a range of 16-20; format: functional; procedure, shortened: as §1
# [7] = tested on: Mus musculus; assay: In vivo antitumor activity was evaluated against L1210 leukemia implanted mice by measuring number of survival days after intraperitoneal administration of compound at 1 mg/kg; at a range of 13-17; format: functional; procedure, shortened: as §1
# [8] = tested on: Mus musculus; assay: In vivo antitumor activity was evaluated against L1210 leukemia implanted mice by measuring T/C median after intraperitoneal administration of compound at 1 mg/kg; T/C median=16/8; format: functional; procedure, shortened: as §1
# [9] = molecular target: T1, Dihydrofolate reductase (Mus musculus) (UniProt P00375)
# T1 sequence (whole entry): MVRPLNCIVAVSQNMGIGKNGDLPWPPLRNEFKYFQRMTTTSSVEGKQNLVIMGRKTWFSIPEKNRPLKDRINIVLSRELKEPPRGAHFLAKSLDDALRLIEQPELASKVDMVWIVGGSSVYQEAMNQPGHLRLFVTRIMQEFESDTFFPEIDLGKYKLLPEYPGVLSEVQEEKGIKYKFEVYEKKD
# [10] = tested on: Mus musculus; assay: In vivo antitumor activity was evaluated against L1210 leukemia implanted mice by measuring T/C median after intraperitoneal administration of compound at 0.5 mg/kg; T/C median=15/8; format: functional; procedure, shortened: as §1
# [11] = tested on: L1210; assay: Compound was evaluated for its cytotoxicity against the L1210 murine leukemia cell culture; format: functional; settings: Mus musculus, read-out: ID50 (the source's name)
# [12] = tested on: Mus musculus; assay: In vivo antitumor activity was evaluated against L1210 leukemia implanted mice by measuring 7-day weight change after intraperitoneal administration of compound at 1 mg/kg; format: functional; procedure, shortened: as §2
# [13] = tested on: Mus musculus; assay: In vivo antitumor activity was evaluated against L1210 leukemia implanted mice by measuring 7-day weight change after intraperitoneal administration of compound at 2 mg/kg; format: functional; procedure, shortened: as §2
# [14] = tested on: Mus musculus; assay: In vivo antitumor activity was evaluated against L1210 leukemia implanted mice by measuring percent increase in life span after intraperitoneal administration of compound at 1 mg/kg; format: functional; procedure, shortened: as §1
# [15] = tested on: Mus musculus; assay: In vivo antitumor activity was evaluated against L1210 leukemia implanted mice by measuring T/C median after intraperitoneal administration of compound at 16 mg/kg; 21/9; format: functional
# Procedure, shortened: (§3)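 Male B6D2F1J mice, five per group, were inoculated ip with 10^5 L1210 cells on day 0. Treatment began on day 1, given ip in sterile water twice daily on days 1-4 and 7-10, with a single double-dose injection on each of days 5 and 6. Read-outs were percent body weight change over 7 days, survival range in days, treated/control median survival, and percent increase in life span.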
# [16] = tested on: Mus musculus; assay: In vivo antitumor activity was evaluated against L1210 leukemia implanted mice by measuring 7-day weight change after intraperitoneal administration of compound at 32 mg/kg; format: functional; procedure, shortened: as §2
# [17] = tested on: Mus musculus; assay: In vivo antitumor activity was evaluated against L1210 leukemia implanted mice by measuring number of survival days after intraperitoneal administration of compound at 16 mg/kg; range 19-21; format: functional; procedure, shortened: as §3
# [18] = tested on: Mus musculus; assay: In vivo antitumor activity was evaluated against L1210 leukemia implanted mice by measuring number of survival days after intraperitoneal administration of compound at 32 mg/kg; range 21-24; format: functional; procedure, shortened: as §3
# [19] = tested on: Mus musculus; assay: In vivo antitumor activity was evaluated against L1210 leukemia implanted mice by measuring percent increase in life span after intraperitoneal administration of compound at 16 mg/kg; format: functional; procedure, shortened: as §1
# [20] = tested on: Mus musculus; assay: In vivo antitumor activity was evaluated against L1210 leukemia implanted mice by measuring T/C median after intraperitoneal administration of compound at 32 mg/kg; 22/9; format: functional; procedure, shortened: as §3
# [21] = tested on: Mus musculus; assay: In vivo antitumor activity was evaluated against L1210 leukemia implanted mice by measuring 7-day weight change after intraperitoneal administration of compound at 16 mg/kg; format: functional; procedure, shortened: as §2
# [22] = tested on: Mus musculus; assay: In vivo antitumor activity was evaluated against L1210 leukemia implanted mice by measuring T/C median after intraperitoneal administration of compound at 12 mg/kg; T/C median=13/8; format: functional; procedure, shortened: as §1
# [23] = tested on: Mus musculus; assay: In vivo antitumor activity was evaluated against L1210 leukemia implanted mice by measuring number of survival days after intraperitoneal administration of compound at 8 mg/kg; at a range of 12-15; format: functional; procedure, shortened: as §1
# [24] = tested on: Mus musculus; assay: In vivo antitumor activity was evaluated against L1210 leukemia implanted mice by measuring percent increase in life span after intraperitoneal administration of compound at 8 mg/kg; format: functional; procedure, shortened: as §1
# [25] = tested on: Mus musculus; assay: In vivo antitumor activity was evaluated against L1210 leukemia implanted mice by measuring T/C median after intraperitoneal administration of compound at 8 mg/kg; T/C median=13/8; format: functional; procedure, shortened: as §1
# [26] = tested on: Mus musculus; assay: In vivo antitumor activity was evaluated against L1210 leukemia implanted mice by measuring 7-day weight change after intraperitoneal administration of compound at 12 mg/kg; format: functional; procedure, shortened: as §2
# [27] = tested on: Mus musculus; assay: In vivo antitumor activity was evaluated against L1210 leukemia implanted mice by measuring number of survival days after intraperitoneal administration of compound at 16 mg/kg; at a range of 15-17; format: functional; procedure, shortened: as §1
# [28] = tested on: Mus musculus; assay: In vivo antitumor activity was evaluated against L1210 leukemia implanted mice by measuring number of survival days after intraperitoneal administration of compound at 12 mg/kg; at a range of 13-15
# [29] = tested on: Mus musculus; assay: In vivo antitumor activity was evaluated against L1210 leukemia implanted mice by measuring percent increase in life span after intraperitoneal administration of compound at 12 mg/kg; format: functional; procedure, shortened: as §1
# [30] = tested on: Mus musculus; assay: In vivo antitumor activity was evaluated against L1210 leukemia implanted mice by measuring T/C median after intraperitoneal administration of compound at 16 mg/kg; T/C median=15/8; format: functional; procedure, shortened: as §1
# [31] = tested on: Mus musculus; assay: In vivo antitumor activity was evaluated against L1210 leukemia implanted mice by measuring 7-day weight change after intraperitoneal administration of compound at 8 mg/kg; format: functional; procedure, shortened: as §2
structure (smiles),measurement,setting,value
Nc1nc(N)c2nc(CNc3ccc(C(=O)NC(CCS(=O)(=O)O)C(=O)O)cc3)cnc2n1 (configuration not stated),Activity,[1],138%
same,Survival days,[2],19
same,Activity,[3],88%
same,Weight change,[4],-1%
same,Survival days,[5],13
same,Survival days,[6],16
same,Survival days,[7],13
same,Survival days,[8],16
same,ID50,[9],63 nM
same,Survival days,[10],15
same,IC50,[11],31 nM
same,Activity,[12],-8%
same,Activity,[13],-8%
same,Activity,[14],100%
CN(Cc1cnc2nc(N)nc(N)c2n1)c1ccc(C(=O)NC(CCS(=O)(=O)O)C(=O)O)cc1 (configuration not stated),Survival days,[15],21
same,Weight change,[16],-12%
same,Survival days,[17],19
same,Survival days,[18],21
same,Activity,[19]; 16 mg/kg,155% and 144%
same,ID50,[9],41 nM
same,IC50,[11],180 nM
same,Survival days,[20],22
same,Weight change,[21],-9%
Nc1nc(N)c2nc(CNc3ccc(C(=O)NC(CS(=O)(=O)O)C(=O)O)cc3)cnc2n1 (configuration not stated),Survival days,[22],13
same,Survival days,[23],12
same,Activity,[19],88%
same,Activity,[24],62%
same,ID50,[9],65 nM
same,Survival days,[25],13
same,Activity,[26],2%
same,Survival days,[27],17
same,IC50,[11],44 nM
same,Survival days,[28],13
same,Activity,[29],62%
same,Survival days,[30],15
same,Weight change,[31],2%
same,Weight change,[21],0%
